The source of these data is ChEMBL document CHEMBL1255410, “Activity of the investigational fluoroquinolone finafloxacin against ciprofloxacin-sensitive and -resistant Acinetobacter baumannii isolates” (2010).

Common to all, as to type: functional
Assay [1] relates to Acinetobacter baumannii. Put plainly: Antimicrobial activity against Acinetobacter baumannii isolate 12 at pH 5.8. In a few lines: (§1)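 MIC by agar dilution on Mueller-Hinton agar acidified to pH 5.8 with HCl before antibiotic-containing plates were poured. Agar pH was rechecked once the agar had solidified. Isolates had characterized gyrA/parC genes. Plates for both drugs were made the same day from fresh media, and MICs were read in parallel with the standard-pH set.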

Assay [2] concerns Acinetobacter baumannii. Put plainly: Antimicrobial activity against Acinetobacter baumannii isolate 40 harboring GyrA Ser83-Leu mutation at pH 5.8. In short, it runs like this: (§2)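 Agar dilution MIC on Mueller-Hinton agar. For the acidic condition, HCl was added to bring the agar to pH 5.8 before pouring the antibiotic plates, and the pH was checked after the agar set. The standard condition was pH 7.2. Both drugs' plates were made the same day from fresh medium, and MICs were read at the same time.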

The subject of assay [3] is Acinetobacter baumannii. Put plainly: Antimicrobial activity against adeB overexpressing Acinetobacter baumannii isolate 68 harboring GyrA Ser83-Leu and ParC Ser80-Leu mutation at pH 7.2. In short, it runs like this:
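Agar dilution MIC on Mueller-Hinton agar under standard conditions (pH 7.2). Antibiotic-containing plates were made the same day from freshly prepared medium. Agar pH was checked after solidifying. Both fluoroquinolones were tested simultaneously against A. baumannii isolates with characterized gyrA/parC genes. MICs are in μg/ml.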

In assay [4] the test system is Acinetobacter baumannii. Nature of the assay: Antimicrobial activity against Acinetobacter baumannii isolate 43 harboring GyrA Ser83-Leu mutation at pH 7.2. In a few lines:
as §2

For assay [5], the system named is Acinetobacter baumannii. Put plainly: Antimicrobial activity against Acinetobacter baumannii isolate 45 harboring GyrA Ser83-Leu and ParC Ser80-Leu mutation at pH 7.2. In a few lines:
as §2

In assay [6] the test system is Acinetobacter baumannii. Put plainly: Antimicrobial activity against Acinetobacter baumannii isolate 2 at pH 5.8. In short, it runs like this: as §1
For assay [7], the system named is Acinetobacter baumannii. Nature of the assay: Antimicrobial activity against Acinetobacter baumannii isolate 46 harboring GyrA Ser83-Leu and ParC Ser80-Leu mutation at pH 7.2. In short, it runs like this: as §2
For assay [8], the system named is Acinetobacter baumannii. Nature of the assay: Antimicrobial activity against Acinetobacter baumannii isolate 5 at pH 7.2. In short, it runs like this: as §2
Assay [9] has as its system Acinetobacter baumannii. Put plainly: Antimicrobial activity against Acinetobacter baumannii isolate 16 at pH 7.2. In a few lines: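 MIC by agar dilution on Mueller-Hinton agar under standard conditions (pH 7.2), against isolates with characterized gyrA/parC genes. Agar pH was checked after solidifying. Plates for both drugs were prepared the same day from freshly made media, and MICs were determined simultaneously with the pH 5.8 set.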

In assay [10] the test system is Acinetobacter baumannii. Put plainly: Antimicrobial activity against Acinetobacter baumannii isolate 42 harboring GyrA Ser83-Leu mutation at pH 5.8. In a few lines: as §2
For assay [11], the system named is Acinetobacter baumannii. Put plainly: Antimicrobial activity against Acinetobacter baumannii isolate 21 harboring GyrA Ser83-Leu mutation at pH 5.8. In a few lines: as §1
The subject of assay [12] is Acinetobacter baumannii. Nature of the assay: Antimicrobial activity against adeB overexpressing Acinetobacter baumannii isolate 68 harboring GyrA Ser83-Leu and ParC Ser80-Leu mutation at pH 5.8. In a few lines:
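Agar dilution MIC on Mueller-Hinton agar acidified to pH 5.8 with HCl before the antibiotic-containing plates were poured. Agar pH was checked after solidifying. Plates were made the same day from fresh medium. Both fluoroquinolones were tested simultaneously against A. baumannii isolates with characterized gyrA/parC genes. MICs are in μg/ml.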

Assay [13] has as its system Acinetobacter baumannii. Put plainly: Antimicrobial activity against Acinetobacter baumannii isolate 47 harboring GyrA Ser83-Leu and ParC Ser80-Phe mutation at pH 7.2. In short, it runs like this:
as §2

In assay [14] the test system is Acinetobacter baumannii. Nature of the assay: Antimicrobial activity against Acinetobacter baumannii isolate 34 harboring GyrA Ser83-Leu mutation at pH 7.2. In short, it runs like this: as §2

≈ marks a conversion by molar mass, not a printed value.

A word on the MIC: it is the lowest concentration found to suppress growth. Low values mean a more susceptible organism, high ones a less susceptible organism. Consider `N#Cc1c(N2C[C@@H]3NCCO[C@H]3C2)c(F)cc2c(=O)c(C(=O)O)cn(C3CC3)c12` [FINAFLOXACIN], for which the MIC came out at 0.12 µg/mL (≈ 0.301 µM) with Acinetobacter baumannii [1]; 2 µg/mL (≈ 5.02 µM) against Acinetobacter baumannii [2]; 64 µg/mL (≈ 161 µM) against Acinetobacter baumannii [3]; 16 µg/mL (≈ 40.2 µM) against Acinetobacter baumannii [4]; 16 µg/mL (≈ 40.2 µM) against Acinetobacter baumannii [5]; 0.12 µg/mL (≈ 0.301 µM) in the assay with Acinetobacter baumannii [6]. Besides, the MIC in the assay on Acinetobacter baumannii [7] amounted to 16 µg/mL (≈ 40.2 µM); in the assay with Acinetobacter baumannii [8], 0.25 µg/mL (≈ 0.628 µM); in the assay with Acinetobacter baumannii [9] it was 1 µg/mL (≈ 2.51 µM); with Acinetobacter baumannii [10] it was 2 µg/mL (≈ 5.02 µM); with Acinetobacter baumannii [11] it was 0.25 µg/mL (≈ 0.628 µM); with Acinetobacter baumannii [12], 4 µg/mL (≈ 10 µM). Further, the figures for the MIC in the assay on Acinetobacter baumannii [13] and with Acinetobacter baumannii [14] were 32 µg/mL (≈ 80.3 µM) and 16 µg/mL (≈ 40.2 µM), respectively.
With `O=C(O)c1cn(C2CC2)c2cc(N3CCNCC3)c(F)cc2c1=O` [CIPROFLOXACIN], the MIC in the assay with Acinetobacter baumannii [1] was 2 µg/mL (≈ 6.04 µM); against Acinetobacter baumannii [2], over 128 µg/mL; with Acinetobacter baumannii [4], 32 µg/mL (≈ 96.6 µM); in the assay on Acinetobacter baumannii [6], 2 µg/mL (≈ 6.04 µM); in the assay with Acinetobacter baumannii [8] it was 0.12 µg/mL (≈ 0.362 µM); against Acinetobacter baumannii [9], 1 µg/mL (≈ 3.02 µM). Besides, the MIC is over 128 µg/mL against Acinetobacter baumannii [10], 32 µg/mL (≈ 96.6 µM) against Acinetobacter baumannii [11], over 128 µg/mL in the assay on Acinetobacter baumannii [12] and 8 µg/mL (≈ 24.1 µM) in the assay with Acinetobacter baumannii [14].
